In ChEMBL document CHEMBL1152234, “Synthesis and antitumoral evaluation of indole alkaloid analogues containing an hexahydropyrrolo[1',2',3':1,9a,9]imidazo[1,2-a]indole skeleton” (2008):
Activity calls are given as the source filed them. No cut-off for these calls is given here.

What was measured:
[1] = target: Hypoxia-inducible factor 1-alpha (Homo sapiens) (UniProt Q16665); experiment: Inhibition of HIF1alpha expressed in human HeLa cells at 10 ug/mL by HIF1-luciferase reporter gene assay relative to control; assay type: cell-based
Sequence of Hypoxia-inducible factor 1-alpha (Homo sapiens) (Q16665 whole entry, looked up): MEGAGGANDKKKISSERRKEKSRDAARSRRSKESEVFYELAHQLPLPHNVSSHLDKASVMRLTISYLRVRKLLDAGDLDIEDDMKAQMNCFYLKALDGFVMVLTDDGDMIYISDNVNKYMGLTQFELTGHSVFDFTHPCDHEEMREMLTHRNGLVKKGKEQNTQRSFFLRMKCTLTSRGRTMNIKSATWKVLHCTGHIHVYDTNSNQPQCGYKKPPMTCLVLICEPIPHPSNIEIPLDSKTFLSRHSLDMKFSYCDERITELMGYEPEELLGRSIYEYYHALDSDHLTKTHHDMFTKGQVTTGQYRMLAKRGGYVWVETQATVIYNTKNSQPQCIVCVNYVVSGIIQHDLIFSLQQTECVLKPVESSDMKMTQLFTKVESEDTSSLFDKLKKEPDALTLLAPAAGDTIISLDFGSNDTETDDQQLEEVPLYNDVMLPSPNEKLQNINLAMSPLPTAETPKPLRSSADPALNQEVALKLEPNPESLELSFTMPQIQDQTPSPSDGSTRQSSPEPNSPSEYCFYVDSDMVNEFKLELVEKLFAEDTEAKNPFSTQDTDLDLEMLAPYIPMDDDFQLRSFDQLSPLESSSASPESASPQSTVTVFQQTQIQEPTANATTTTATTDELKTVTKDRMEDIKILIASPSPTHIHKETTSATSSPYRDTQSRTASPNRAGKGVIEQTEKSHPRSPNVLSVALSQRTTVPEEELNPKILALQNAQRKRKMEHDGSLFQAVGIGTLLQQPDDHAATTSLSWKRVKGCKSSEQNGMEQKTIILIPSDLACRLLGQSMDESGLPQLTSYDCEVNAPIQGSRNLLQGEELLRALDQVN
How it was run: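 HIF1-luc stably transfected HeLa cells were plated at 20,000 cells/well and set for 24 h. They were pretreated 30 min with 1% DMSO vehicle or compound (10, 2, 0.4, 0.08, 0.016 µg/mL), then given 50 µM deferoxamine as hypoxia mimetic for 24 h. Survival was measured by calcein-AM fluorescence (0.1 µM, 30 min, 37 °C), followed by luciferase luminescence. Reported as % of control.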

A549 = experiment: Cytotoxicity against human A549 cells after 48 hrs by sulforhodamine B assay; assay type: functional; conditions: A549, 48 h; for CC50: read-out: LC50 (the source's name)
How it was run: (§1)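 Cells seeded at 5×10^3 per well in RPMI and allowed to attach for 18 h in drug-free medium. Samples were added in 3:7 DMSO/H2O, with highest concentration 100 µM, and exposed for 48 h. Cells were fixed with cold TCA at 4 °C for 60 min, stained with 0.4% SRB and solubilized in Tris. OD was read at 490 nm. GI50, TGI and LC50 came from automated analysis following the NCI protocol.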

MDA-MB-231 [2] = experiment: Cytotoxicity against human MDA-MB-231 cells after 48 hrs by sulforhodamine B assay; assay type: functional; conditions: MDA-MB-231, 48 h; for CC50: read-out: LC50 (the source's name); how it was run: as §1
[3] = target: T1, Catenin beta-1 (Homo sapiens) (UniProt P35222); experiment: Inhibition of beta-catenin expressed in human SW480 cells by luciferase reporter gene assay
T1 sequence (whole entry): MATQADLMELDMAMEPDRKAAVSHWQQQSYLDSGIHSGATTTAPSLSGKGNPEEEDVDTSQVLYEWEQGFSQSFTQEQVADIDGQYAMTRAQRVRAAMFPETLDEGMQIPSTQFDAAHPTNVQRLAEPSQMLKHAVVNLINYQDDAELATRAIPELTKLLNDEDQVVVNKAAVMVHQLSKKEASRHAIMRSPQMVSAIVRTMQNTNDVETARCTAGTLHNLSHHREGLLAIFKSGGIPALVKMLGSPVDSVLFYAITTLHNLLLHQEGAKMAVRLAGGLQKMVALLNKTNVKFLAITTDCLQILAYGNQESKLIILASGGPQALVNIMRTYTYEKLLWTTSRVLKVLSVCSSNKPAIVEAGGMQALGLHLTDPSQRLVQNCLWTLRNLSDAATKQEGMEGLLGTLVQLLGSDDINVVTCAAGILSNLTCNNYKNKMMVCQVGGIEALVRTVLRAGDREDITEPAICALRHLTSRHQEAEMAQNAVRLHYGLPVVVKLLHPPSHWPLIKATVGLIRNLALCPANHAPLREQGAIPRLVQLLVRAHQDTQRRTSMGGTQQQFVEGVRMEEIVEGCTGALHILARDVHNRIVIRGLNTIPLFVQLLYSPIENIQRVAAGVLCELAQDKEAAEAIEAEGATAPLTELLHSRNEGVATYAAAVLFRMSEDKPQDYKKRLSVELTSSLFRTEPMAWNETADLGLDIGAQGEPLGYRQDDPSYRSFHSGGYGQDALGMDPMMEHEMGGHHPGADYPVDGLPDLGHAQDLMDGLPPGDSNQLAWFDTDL

HT-29 = experiment: Cytotoxicity against human HT-29 cells after 48 hrs by sulforhodamine B assay; assay type: functional; conditions: HT-29, 48 h; how it was run: as §1
MDA-MB-231 [4] = experiment: Inhibition of histone deacetylase expressed in human MDA-MB-231 cells; assay type: cell-based
How it was run: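 Cell extracts from MDA-MB-231 breast carcinoma served as enzyme source. Trichostatin A at 250 nM was the reference inhibitor. Test concentrations were 10, 2, 0.4, 0.08 and 0.016 µg/mL. Data are % inhibition relative to controls.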

HeLa = experiment: Inhibition of mitosis in human HeLa cells assessed as G2 checkpoint inhibition by ELISA; assay type: functional, cell-based
How it was run: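 ELISA immunoassay in HeLa cells. Paclitaxel and vinblastine (each 1 µg/mL) were control inhibitors. Five fixed concentrations were tested (10, 2, 0.4, 0.08, 0.016 µg/mL). Inhibition and survival are given as % of controls.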

[5] = target: Epidermal growth factor receptor (Homo sapiens) (UniProt P00533); experiment: Inhibition of EGFR expressed in human HeLa cells at 10 ug/mL by AP1-luciferase reporter gene assay relative to control; assay type: cell-based
Sequence of Epidermal growth factor receptor (Homo sapiens) (P00533 whole entry): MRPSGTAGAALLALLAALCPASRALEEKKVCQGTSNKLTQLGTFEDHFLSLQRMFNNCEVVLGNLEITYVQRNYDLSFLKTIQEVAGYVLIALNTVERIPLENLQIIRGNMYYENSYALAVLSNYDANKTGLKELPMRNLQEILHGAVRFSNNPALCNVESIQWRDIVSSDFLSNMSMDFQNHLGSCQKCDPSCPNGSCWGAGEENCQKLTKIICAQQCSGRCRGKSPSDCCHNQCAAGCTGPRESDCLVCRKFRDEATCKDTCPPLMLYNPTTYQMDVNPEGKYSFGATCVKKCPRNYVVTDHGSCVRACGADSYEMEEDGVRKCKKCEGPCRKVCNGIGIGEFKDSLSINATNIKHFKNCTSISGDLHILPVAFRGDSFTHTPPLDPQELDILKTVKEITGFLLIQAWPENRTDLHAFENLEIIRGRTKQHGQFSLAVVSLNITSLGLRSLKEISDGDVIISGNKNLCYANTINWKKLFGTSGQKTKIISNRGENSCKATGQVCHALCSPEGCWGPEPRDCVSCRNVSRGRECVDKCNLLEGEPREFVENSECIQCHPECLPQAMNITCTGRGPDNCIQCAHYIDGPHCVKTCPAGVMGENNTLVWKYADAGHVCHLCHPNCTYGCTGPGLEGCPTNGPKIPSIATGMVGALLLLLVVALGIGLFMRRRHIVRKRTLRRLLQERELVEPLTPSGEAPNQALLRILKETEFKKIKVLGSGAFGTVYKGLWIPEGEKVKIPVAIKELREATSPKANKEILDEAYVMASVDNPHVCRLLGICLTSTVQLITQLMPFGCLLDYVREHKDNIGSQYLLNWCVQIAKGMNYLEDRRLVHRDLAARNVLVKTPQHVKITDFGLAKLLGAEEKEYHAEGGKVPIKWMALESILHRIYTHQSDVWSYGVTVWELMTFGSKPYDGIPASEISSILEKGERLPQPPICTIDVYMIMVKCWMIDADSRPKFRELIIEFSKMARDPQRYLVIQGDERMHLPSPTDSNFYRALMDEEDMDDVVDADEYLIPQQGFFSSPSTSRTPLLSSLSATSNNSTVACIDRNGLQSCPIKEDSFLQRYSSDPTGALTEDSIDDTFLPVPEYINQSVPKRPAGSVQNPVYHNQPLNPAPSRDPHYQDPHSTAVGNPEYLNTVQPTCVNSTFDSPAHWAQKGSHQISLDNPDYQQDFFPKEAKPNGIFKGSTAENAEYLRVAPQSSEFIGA
How it was run: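 AP1-luc stably transfected HeLa cells were grown in DMEM/10% FBS at 20,000 cells/well and set for 24 h. They were treated with 1% DMSO vehicle or compound (10, 2, 0.4, 0.08, 0.016 µg/mL) before stimulation with EGF at 25 ng/mL. Control inhibitor was AG-1478 at 20 µM. Survival was checked by calcein-AM (0.1 µM, 30 min, 37 °C), then luciferase read by luminescence. Values are % of control.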

Row | Structure (SMILES) | inhibition [1] | GI50 (A549) | TGI (A549) | CC50 (A549) | GI50 (MDA-MB-231 [2]) | TGI (MDA-MB-231 [2]) | CC50 (MDA-MB-231 [2]) | Activity [3] | GI50 (HT-29) | LC50 (concentration killing 50% of cells) (HT-29) | TGI (HT-29) | Activity (MDA-MB-231 [4]) | Activity (HeLa) | inhibition [5]
1 | COC(=O)[C@@H]1C[C@@]2(CC=C(C)C)c3ccccc3N3C(=N)[C@H](Cc4ccccc4)N1[C@H]32 | 78% | 22.1 µM | 24.1 µM | 24.1 µM | > 100 µM | > 100 µM | > 100 µM | inactive | 20.2 µM | 24.1 µM | 24.1 µM | inactive | inactive | 20%
2 | COC(=O)[C@@H]1C[C@]2(CC=C(C)C)c3ccccc3N3C(=N)[C@@H](Cc4ccccc4)N1[C@@H]32 | 61% | 12 µM | 24.1 µM | 24.1 µM | 9.39 µM | 24.1 µM | 24.1 µM | inactive | > 100 µM | > 100 µM | > 100 µM | inactive | inactive | 0%
3 | COC(=O)[C@@H]1C[C@@]2(CC=C(C)C)c3ccccc3N3C(=N)C(C)(C)N1[C@H]32 | 73% | 5.66 µM | 28.3 µM | 28.3 µM | 11 µM | 28.3 µM | 28.3 µM | inactive | 4.24 µM | 28.3 µM | 28.3 µM | inactive | inactive | 0%
4 | COC(=O)[C@@H]1C[C@@]2(CC=C(C)C)c3ccccc3N3C(=N)[C@H](C(C)(C)C)N1[C@H]32 | 83% | > 100 µM | > 100 µM | > 100 µM | 15.2 µM | 26.2 µM | 26.2 µM | inactive | > 100 µM | > 100 µM | > 100 µM | inactive | inactive | 0%
5 | COC(=O)[C@@H]1C[C@@]2(CC=C(C)C)c3ccccc3N3C(=N)[C@H](c4ccccc4)N1[C@H]32 | 78% | > 100 µM | > 100 µM | > 100 µM | > 100 µM | > 100 µM | > 100 µM | inactive | > 100 µM | > 100 µM | > 100 µM | inactive | inactive | 13%
6 | C=CC[C@@]12C[C@@H](C(=O)OC)N3[C@@H]1N(C(=N)C31CCCCC1)c1ccccc12 | – | 23.3 µM | 24.1 µM | 25.2 µM | 23.5 µM | 24.6 µM | 25.7 µM | inactive | 22.4 µM | 25.2 µM | 23.5 µM | inactive | inactive | 52%
7 | COC(=O)[C@@H]1C[C@H]2c3ccccc3N3C(=N)C(C)(C)N1[C@@H]23 | – | – | – | – | – | – | – | inactive | – | – | – | inactive | inactive | –
8 | COC(=O)[C@@H]1C[C@@]2(Br)c3cc(Br)ccc3N3C(=N)C4(CCCCC4)N1[C@H]32 | – | 7.24 µM | 10.8 µM | 16.1 µM | 6.21 µM | 8.49 µM | > 100 µM | inactive | 7.45 µM | 14.1 µM | 9.31 µM | inactive | inactive | 83%
9 | COC(=O)[C@@H]1C[C@H]2c3ccccc3N3C(=N)C4(CCCCC4)N1[C@@H]23 | – | 9.23 µM | 9.23 µM | 9.23 µM | – | – | – | inactive | 9.23 µM | 9.23 µM | 9.23 µM | inactive | inactive | –
10 | COC(=O)[C@@H]1C[C@@]2(Br)c3cc(Br)ccc3N3C(=N)[C@H](C(C)(C)C)N1[C@H]32 | 73% | > 100 µM | > 100 µM | > 100 µM | > 100 µM | > 100 µM | > 100 µM | inactive | > 100 µM | > 100 µM | > 100 µM | inactive | inactive | 0%
11 | COC(=O)[C@@H]1C[C@@]2(Br)c3ccccc3N3C(=N)[C@H](C(C)(C)C)N1[C@H]32 | 70% | > 100 µM | > 100 µM | > 100 µM | 17.6 µM | 25.5 µM | 25.5 µM | inactive | > 100 µM | > 100 µM | > 100 µM | inactive | inactive | 0%
